ChEMBL document CHEMBL1821718, “Curcumin recognizes a unique binding site of tubulin” (J Med Chem, 2011)
One block for each compound: values may come before it. Activity calls are given as the source filed them. No cut-off for these calls is given here.

Legend:
[1] = organism: Capra hircus; test: Binding affinity to goat brain tubulin by isothermal titration calorimetry
[2] = Inhibition of goat brain tubulin polymerization assessed as turbidity by UV spectrophotometry; set-up: species or system Capra hircus
In short: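 Goat brain tubulin in PEM buffer (50 mM PIPES pH 7, 1 mM EGTA, 0.5 mM MgCl2) with 1 mM GTP. Assembly initiated with 10% DMSO at 37 °C and turbidity followed at 360 nm. Half-maximal inhibition taken as the concentration reducing polymer mass by 50%; run in triplicate, at least two repetitions.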

[3] = system: HeLa; test: Induction of apoptosis in human HeLa cells assessed as apoptotic cells at 5 uM after 48 hrs by FITC-conjugated annexin-V/PI assay; type: functional
In short: (§1)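 About 1 × 10^6 A549 or HeLa cells treated with 0–5 μM compound for 48 h. Stained 15 min at room temperature in the dark with FITC-annexin V (1 μg/mL) and PI (0.5 μg/mL) in Ca2+-enriched binding buffer. Annexin-V-positive fraction quantified by flow cytometry.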

[4] = system: HeLa (Homo sapiens); test: Induction of cell cycle arrest in human HeLa cells assessed as accumulation in G2/M phase at 5 uM after 24 hrs by flow cytometry
[5] = system: HeLa; test: Disruption of human HeLa cell morphology at 2.5 to 5 uM after 24 hrs by phase contrast microscopy; type: functional, cell-based
In short: (§2)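 A549 and HeLa cells grown in DMEM with 10% FBS at 37 °C, 5% CO2, exposed to 2.5 or 5 μM compound for 24 h. Morphology of control and treated cells recorded by inverted phase-contrast microscopy.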

[6] = system: A549; test: Disruption of human A549 cell morphology at 2.5 to 5 uM after 24 hrs by phase contrast microscopy; type: functional, cell-based; in short: as §2
[7] = system: HeLa; test: Disruption of interphase microtubule network in human HeLa cells at 2.5 uM after 24 hrs by confocal microscopy; type: functional, cell-based
In short: (§3)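 A549 or HeLa cells at 10^6 cells/mL exposed to 0–2.5 μM compound for 24 h. PBS-washed, fixed in 2% paraformaldehyde, permeabilized 1 h (0.1% Na citrate, 0.1% Triton), blocked in 5% BSA. Stained with mouse anti-α-tubulin (1:200) then rhodamine anti-mouse IgG (1:150) plus DAPI 1 μg/mL. Interphase network imaged by confocal microscopy; n = 3.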

[8] = Binding affinity to goat brain tubulin by spectrofluorimetry
[9] = system: HeLa; test: Induction of apoptosis in human HeLa cells assessed as abnormality in nuclear DNA at 5 uM by DAPI staining technique; type: functional, cell-based
[10] = system: A549; test: Disruption of interphase microtubule network in human A549 cells at 2.5 uM after 24 hrs by confocal microscopy; type: functional, cell-based; in short: as §3
[11] = system: MCF7; test: Cell cycle arrest in nocodazole pre-treated human MCF7 cells; type: functional, cell-based
[12] = system: HeLa; test: Perturbation of spindle microtubule and chromosomal organization in human HeLa cells at 2.5 uM after 24 hrs by immunofluorescence method; type: functional, cell-based
In short: (§4)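 Cells exposed to 0–2.5 μM compound for 24 h, fixed in 2% paraformaldehyde, permeabilized, blocked with 5% BSA. Spindles stained with anti-α-tubulin (1:200) and rhodamine secondary (1:150); chromosomes stained with DAPI (1 μg/mL). Bipolar spindle and metaphase-plate alignment scored by confocal microscopy; three experiments.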

[13] = system: HeLa; test: Cell cycle arrest in nocodazole pre-treated human HeLa cells at 5 uM assessed as accumulation in G2/M phase after 8 hrs by flow cytometry; type: functional
In short: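 HeLa cells at 1 × 10^6 cells/mL held 20 h in nocodazole (2 μM in methods; 1.5 μM in text), washed, then given fresh medium with 5 μM compound for 8 h. Fixed in ice-cold methanol, treated 4 h at 37 °C with 1 mg/mL RNase A, stained with PI. G2/M fraction measured by FACS.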

[14] = system: A549; test: Induction of apoptosis in human A549 cells assessed as apoptotic cells at 5 uM after 48 hrs by FITC-conjugated annexin-V/PI assay; type: functional; in short: as §1
[15] = system: A549; test: Perturbation of spindle microtubule and chromosomal organization in human A549 cells at 2.5 uM after 24 hrs by immunofluorescence method; type: functional, cell-based; in short: as §4
[16] = system: A549; test: Induction of apoptosis in human A549 cells assessed as abnormality in nuclear DNA at 5 uM by DAPI staining technique; type: functional, cell-based
[17] = system: A549; test: Antiproliferative activity against human A549 cells assessed as loss of cell viability after 48 hrs by MTT assay; type: functional, cell-based; conditions: A549, 48 h
In short: (§5)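 Cells seeded at 1 × 10^4 per well in DMEM with 10% FBS, 1 mM L-glutamine and antibiotics at 37 °C, 5% CO2. Exposed to 0–50 μM compound for 48 h. MTT (2 mg/mL in PBS) added until purple precipitate formed; absorbance read at 570 nm against 650 nm reference. Mean ± SEM, n = 4; IC50 taken from concentration-response.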

[18] = system: HeLa; test: Induction of cell cycle arrest in human HeLa cells assessed as accumulation in G2/M phase at 5 uM after 24 hrs by flow cytometry; type: functional, cell-based
[19] = system: HeLa; test: Antiproliferative activity against human HeLa cells assessed as loss of cell viability after 48 hrs by MTT assay; type: functional, cell-based; in short: as §5
[20] = system: HeLa; test: Disruption of interphase microtubule network in human HeLa cells after 24 hrs by confocal microscopy; type: functional, cell-based; in short: as §3
[21] = system: A549; test: Disruption of interphase microtubule network in human A549 cells after 24 hrs by confocal microscopy; type: functional, cell-based; in short: as §3

Activity [1]: inactive
Structure (SMILES): O=C(O)/C=C/c1ccc(O)c(O)c1

Activity [1]: inactive
Structure (SMILES): O=C(O)/C=C/c1ccccc1O

Activity [1]: inactive
Structure (SMILES): COc1ccc(/C=C/C(=O)O)cc1OC

Activity [1]: inactive
Structure (SMILES): O=C(O)/C=C/c1ccc(O)cc1O

Second part, the compound before the results:

Structure (SMILES): COc1cc(/C=C/c2cc(/C=C/c3ccc(O)c(OC)c3)n(-c3cccc([N+](=O)[O-])c3)n2)ccc1O
IC50 [2]: 36 µM

Structure (SMILES): O=C(O)/C=C/c1ccccc1
Activity [1]: inactive

Structure (SMILES): COc1ccc(-n2nc(/C=C/c3ccc(O)c(OC)c3)cc2/C=C/c2ccc(O)c(OC)c2)cc1
IC50 [2]: 38 µM

Structure (SMILES): COc1cc(/C=C/C(=O)CC(=O)/C=C/c2ccc(O)c(OC)c2)ccc1O [CURCUMIN]
Activity [3]: 8%
Activity [4]: inactive
Activity [5]: inactive
Activity [6]: inactive
Activity [7]: inactive
Ka [8]: 5.01 ×10⁵ /M
Activity [9]: inactive
Activity [10]: inactive
Activity [11]: Active
Activity [12]: inactive
Activity [13]: 18%
Activity [14]: 16%
Activity [15]: inactive
IC50 [2]: 20 µM
Activity [16]: inactive
IC50 [17]: 17 µM
Activity [18]: inactive

Structure (SMILES): COc1cc(/C=C/c2cc(/C=C/c3ccc(O)c(OC)c3)on2)ccc1O
IC50 [2]: 26 µM

Structure (SMILES): COc1cc(/C=C/C(=O)CC(=O)/C=C/c2ccc(OC(C)=O)c(OC)c2)ccc1OC(C)=O
IC50 [2]: 60 µM

Structure (SMILES): COc1cc(C=C(C(=O)/C=C/c2ccc(O)c(OC)c2)C(=O)/C=C/c2ccc(O)c(OC)c2)ccc1O
Activity [3]: 38%
IC50 [19]: 6 µM
Activity [5]: Active
Activity [6]: Active
Activity [20]: Dose-dependent effect
Activity [7]: Active
Ka [8]: 2.5 ×10⁶ /M
Activity [9]: Active
Activity [10]: Active
Activity [12]: Active
Activity [13]: 35%
Activity [21]: Dose-dependent effect
Activity [14]: 45%
Activity [15]: Active
IC50 [2]: 16 µM
Activity [16]: Active
IC50 [17]: 7 µM
Activity [18]: inactive

Structure (SMILES): COc1cc(/C=C/c2cc(/C=C/c3ccc(O)c(OC)c3)n(-c3ccc(F)cc3)n2)ccc1O
IC50 [2]: 34 µM

Structure (SMILES): COc1cc(/C=C/c2cc(/C=C/c3ccc(O)c(OC)c3)[nH]n2)ccc1O [CURCUMIN PYRAZOLE]
IC50 [2]: 23 µM
